Laboratory results from ChEMBL document CHEMBL5038617, “1,2,4-Triazole-3-thione compounds with a 4-ethyl alkyl/aryl sulfide substituent are broad-spectrum metallo-β-lactamase inhibitors with re-sensitization activity” (Eur J Med Chem, 2021).

Experiments:
[1] = Inhibition of bacterial Metallo-beta-lactamase VIM-1 (unknown origin) assessed as substrate hydrolysis using meropenem as substrate by UV-visible spectrometry analysis; design: species or system Bacteria
In short: (§1)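 Purified MBL enzyme at 1–70 nM final, in 50 mM HEPES pH 7.5 at 30 °C with 0.5% DMSO. Reporter substrate 150 µM imipenem or meropenem; hydrolysis read at 300 nm. […] Ki measured when inhibition exceeded 75%, by competitive-model v0/vi vs [I] slope or Dixon plot. Some runs used 10 min enzyme–inhibitor preincubation. Triplicate.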

[2] = Inhibition of bacterial Metallo-beta-lactamase VIM-2 (unknown origin) assessed as substrate hydrolysis using meropenem as substrate by UV-visible spectrometry analysis; design: species or system Bacteria; in short: as §1
[3] = Inhibition of bacterial Metallo-beta-lactamase VIM-4 (unknown origin) assessed as substrate hydrolysis using meropenem as substrate by UV-visible spectrometry analysis; design: species or system Bacteria; in short: as §1
[4] = Inhibition of bacterial New Delhi metallo-beta-lactamase 1 (unknown origin) assessed as substrate hydrolysis using meropenem as substrate by UV-visible spectrometry analysis; design: species or system Bacteria; in short: as §1
[5] = Inhibition of bacterial Metallo-beta-lactamase IMP-1 (unknown origin) assessed as substrate hydrolysis using meropenem as substrate by UV-visible spectrometry analysis; design: species or system Bacteria; in short: as §1
Klebsiella pneumoniae [6] = assay: Synergistic antibacterial activity against Klebsiella pneumonia 7023 clinical isolate strain producing Metallo-beta-lactamase VIM-1 assessed as meropenem MIC in presence of meropenem incubated for 24 hrs by broth microdilution method; type: functional
In short: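 CLSI broth microdilution in Mueller-Hinton broth with 5 × 10^4 CFU/well. Meropenem two-fold serial dilutions tested with and without inhibitor fixed at 32 µg/mL, inhibitor added before antibiotic. DMSO ≤1%. […] Growth controls included. Triplicate.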

HeLa = assay: Cytotoxicity against human HeLa cells assessed as LDH release measured after 24 hrs by CytoTox96 nonradioactive assay; type: functional, cell-based
In short: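 HeLa cells (20,000/well) incubated 24 h at 37 °C, 5% CO2 in DMEM with 10% FBS, 4.5 mg/mL glucose and 2 mM L-glutamine, with compound up to 250 µM. LDH release measured. Medium-only control and Triton X-100 maximum-release control included. % cytotoxicity = 100 × sample/maximum release. IC50 taken as 50% cytotoxicity.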

Klebsiella pneumoniae [7] = assay: Synergistic antibacterial activity against Klebsiella pneumonia VA 416/02 clinical isolate strain producing Metallo-beta-lactamase VIM-4 assessed as meropenem MIC in presence of meropenem incubated for 24 hrs by broth microdilution method; conditions: VA 416/02, 24 h
Bacteria [8] = assay: Inhibition of bacterial New Delhi metallo-beta-lactamase 1 (unknown origin) assessed as substrate hydrolysis at 100 uM using meropenem as substrate by UV-visible spectrometry analysis; in short: as §1
Bacteria [9] = assay: Inhibition of bacterial Metallo-beta-lactamase IMP-1 (unknown origin) assessed as substrate hydrolysis at 100 uM using meropenem as substrate by UV-visible spectrometry analysis; in short: as §1
Bacteria [10] = assay: Inhibition of bacterial Metallo-beta-lactamase VIM-1 (unknown origin) assessed as substrate hydrolysis at 100 uM using meropenem as substrate by UV-visible spectrometry analysis; in short: as §1
Bacteria [11] = assay: Inhibition of bacterial Metallo-beta-lactamase VIM-2 (unknown origin) assessed as substrate hydrolysis at 100 uM using meropenem as substrate by UV-visible spectrometry analysis; in short: as §1
Bacteria [12] = assay: Inhibition of bacterial Metallo-beta-lactamase VIM-4 (unknown origin) assessed as substrate hydrolysis at 100 uM using meropenem as substrate by UV-visible spectrometry analysis; in short: as §1
[13] = Cytotoxicity against human PBMC cells assessed as cell viability measured after 24 hrs by flowcytometry method; type: toxicity, cell-based; conditions: human, PBMC cells
In short: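 PBMC from four individual donors were isolated by density centrifugation, frozen, thawed and resuspended at 1.10e6/mL in RPMI with 10% FBS. Compound added from 20 mM DMSO stock by serial dilution in RPMI; final concentrations 500–7.8 µM, in duplicate. After 24 h, live cells counted by flow cytometry using FSC/SSC gating. IC50 calculated for each donor.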

Row | Compound | Ki [1] | Ki [2] | Ki [3] | Ki [4] | Ki [5] | MIC (Klebsiella pneumoniae [6]) | MIC (Klebsiella pneumoniae [7]) | inhibition (Bacteria [8]) | inhibition (Bacteria [9]) | inhibition (Bacteria [10]) | inhibition (Bacteria [11]) | inhibition (Bacteria [12]) | IC50 (HeLa) | IC50 at 24 h [13]
1 | S=c1[nH]nc(-c2ccccc2)n1CCOCc1ccccc1 | 1.02 µM | 3.16 µM | 2.06 µM |  |  | 4 mg/L | 2 mg/L | 33% | 42% |  |  |  |  | 
2 | FC(F)(F)c1cc(SCCn2c(-c3ccccc3)n[nH]c2=S)c2ccccc2n1 |  |  |  | 12.9 µM |  |  |  |  | < 30% | 37% | < 30% | < 30% |  | 
3 | S=c1[nH]nc(-c2ccccc2)n1CCSc1ccccc1 | 1.26 µM | 1.57 µM | 0.54 µM | 11 µM | 3.35 µM | 1 mg/L | 1 mg/L |  |  |  |  |  |  | 
4 | COc1ccc(O)c(-c2n[nH]c(=S)n2CCSCc2ccccc2)c1 | 0.18 µM | 1.65 µM | 0.6 µM |  |  | 2 mg/L | 2 mg/L | 46% | 63% |  |  |  |  | 
5 | O=C(O)CCSCCn1c(-c2ccccc2)n[nH]c1=S | 1.99 µM | 1.91 µM | 1.98 µM |  |  | 2 mg/L | 1 mg/L | 59% | 67% |  |  |  |  | 
6 | S=c1[nH]nc(-c2ccccc2)n1CCSc1cccc2ccccc12 | 0.48 µM | 1 µM | 0.25 µM |  |  | 8 mg/L | 16 mg/L | < 30% | < 30% |  |  |  |  | 
7 | Nc1ccccc1SCCn1c(-c2ccccc2)n[nH]c1=S | 0.47 µM | 1.15 µM | 0.41 µM | 16.3 µM | 22.2 µM | 4 mg/L | 2 mg/L |  |  |  |  |  |  | 
8 | S=c1[nH]nc(-c2ccc(OCc3ccccc3)cc2)n1CCSCc1ccccc1 | 2.24 µM |  | 1.04 µM |  |  |  |  | < 30% | 60% |  | < 30% |  |  | 
9 | S=c1[nH]nc(-c2ccccc2)n1CCSc1nc2ccccc2s1 |  |  |  |  |  |  |  | < 30% | 47% | < 30% | 30% | 44% |  | 
10 | O=C(O)CSCCn1c(-c2ccccc2)n[nH]c1=S | 2.36 µM | 0.81 µM | 0.71 µM |  |  | 2 mg/L | 4 mg/L | 40% | < 30% |  |  |  |  | 
11 | Fc1ccccc1CSCCn1c(-c2ccccc2)n[nH]c1=S | 0.59 µM | 0.28 µM | 0.32 µM | 11.9 µM | 12.1 µM | 1 mg/L | 2 mg/L |  |  |  |  |  | 165 µM | 175 µM

Continued, in another order:

Row | Ki [1] | Ki [2] | Ki [3] | Ki [4] | Ki [5] | MIC (Klebsiella pneumoniae [6]) | MIC (Klebsiella pneumoniae [7]) | inhibition (Bacteria [8]) | inhibition (Bacteria [9]) | inhibition (Bacteria [10]) | inhibition (Bacteria [11]) | inhibition (Bacteria [12]) | Compound | IC50 (HeLa) | IC50 at 24 h [13]
12 | 0.48 µM | 0.6 µM | 0.22 µM | 6 µM | 35 µM | 2 mg/L | 4 mg/L |  |  |  |  |  | O=C(O)C(CSCCn1c(-c2ccccc2)n[nH]c1=S)c1ccccc1 (stereo unspecified) | > 250 µM | 
13 | 1.65 µM | 0.19 µM | 0.21 µM |  |  | 4 mg/L | 2 mg/L | 40% | 30% |  |  |  | O=C(O)C(SCCn1c(-c2ccccc2)n[nH]c1=S)c1ccccc1 (stereo unspecified) |  | 
14 | 0.48 µM | 0.57 µM | 0.56 µM | 13.2 µM | 19 µM | 2 mg/L | 1 mg/L |  | 72% |  |  |  | O=[N+]([O-])c1ccccc1CSCCn1c(-c2ccccc2)n[nH]c1=S |  | 
15 | 2.17 µM |  | 2.95 µM |  |  | 2 mg/L | 2 mg/L | < 30% | < 30% |  | 56% |  | Cc1nnc(SCCn2c(-c3ccccc3)n[nH]c2=S)s1 |  | 
16 | 0.46 µM | 1.76 µM | 0.43 µM | 21.1 µM | 17.7 µM | 2 mg/L | 1 mg/L |  |  |  |  |  | S=c1[nH]nc(-c2ccccc2)n1CCSCCc1ccccc1 |  | 
17 |  |  |  |  |  |  |  | < 30% | 32% | < 30% | 44% | 52% | S=c1[nH]nc(-c2ccccc2)n1CCSc1nc(-c2ccccc2)n[nH]1 |  | 
18 | 2.22 µM | 0.83 µM | 1.11 µM | 15.1 µM | 9.66 µM | 8 mg/L | 2 mg/L |  |  |  |  |  | Fc1ccc(CSCCn2c(-c3ccccc3)n[nH]c2=S)cc1 |  | 
19 | 2.98 µM | 1.35 µM | 4.85 µM |  |  | 2 mg/L | 1 mg/L | 42% | 46% |  |  |  | S=c1[nH]nc(-c2ccccc2)n1CCCSc1ccccc1 |  | 
20 | 0.4 µM | 0.8 µM | 0.5 µM | 13 µM | 44 µM | 4 mg/L | 2 mg/L |  |  |  |  |  | Cc1ccccc1-c1n[nH]c(=S)n1CCSCc1ccccc1 | 121 µM | 
21 | 1.39 µM | 0.37 µM | 0.21 µM | 20.3 µM |  | 4 mg/L | 2 mg/L |  | 56% |  |  |  | O=C(O)C(CSCCn1c(-c2cccc(-c3ccccc3)c2)n[nH]c1=S)c1ccccc1 (stereo unspecified) |  | 
22 | 0.43 µM | 1.29 µM | 0.88 µM | 11.1 µM | 3.63 µM | 2 mg/L | 1 mg/L |  |  |  |  |  | O=[N+]([O-])c1ccc(CSCCn2c(-c3ccccc3)n[nH]c2=S)cc1 |  | 
23 | 1.33 µM | 0.94 µM | 1.18 µM | 12 µM | 8.67 µM | 2 mg/L | 1 mg/L |  |  |  |  |  | Fc1ccc(CSCCn2c(-c3ccccc3)n[nH]c2=S)c(F)c1 |  | 
24 |  |  |  |  |  |  |  | < 30% | 35% |  | < 30% |  | S=c1[nH]nc(-c2ccccc2-c2ccccc2)n1CCSCc1ccccc1 |  | 
